According to ChEMBL document CHEMBL1124104, “(Acyloxy)benzophenones and (acyloxy)-4-pyrones. A new class of inhibitors of human neutrophil elastase” (J Med Chem, 1988):
Each block holds one compound with its values, some of them ahead of it.

Legend:
[1] = target: T1, Neutrophil elastase (Homo sapiens) (UniProt P08246); details: 1 uM
T1 sequence (whole entry): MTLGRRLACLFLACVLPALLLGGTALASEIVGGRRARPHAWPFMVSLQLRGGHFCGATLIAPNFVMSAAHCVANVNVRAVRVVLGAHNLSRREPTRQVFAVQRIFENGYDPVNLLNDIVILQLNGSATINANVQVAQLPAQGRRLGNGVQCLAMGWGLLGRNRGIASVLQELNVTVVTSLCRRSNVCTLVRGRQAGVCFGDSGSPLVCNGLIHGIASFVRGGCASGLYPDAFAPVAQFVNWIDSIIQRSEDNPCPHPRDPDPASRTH

[2] = target: T1, Neutrophil elastase (Homo sapiens); details: 3 uM
[3] = Inhibitory activity against Hog pancreatic elastase; IA = Inactive at 10e-6; design: species or system Sus scrofa
[4] = target: T1, Neutrophil elastase (Homo sapiens); details: 3 uM; remark: listed apart in the source
[5] = target: T1, Neutrophil elastase (Homo sapiens); details: 2 uM
[6] = target: T1, Neutrophil elastase (Homo sapiens); details: 2 uM; remark: listed apart in the source
[7] = target: T2, Neutrophil elastase (Homo sapiens, UniProt P08246); assay: Inhibitory activity against human leukocyte elastase at 10e-7 M
T2 sequence (P08246 whole entry): T1 sequence (whole entry)

[8] = Inhibitory activity against pancreatic elastase; IA = Inactive at 10e-6
[9] = target: T1, Neutrophil elastase (Homo sapiens); details: 3 uM; remark: listed apart in the source
[10] = target: T1, Neutrophil elastase (Homo sapiens); details: 1 uM; remark: listed apart in the source
[11] = target: T2, Neutrophil elastase; assay: Binding affinity towards human leukocyte elastase at 10e-8 M
How it was run: (§1)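 HLE activity followed as rise in absorbance at 410 nm from nitroanilide release; substrate (methoxysuccinyl)Ala-Ala-Pro-Val nitroanilide at 10⁻⁴ M. Run in 0.2 M Tris, pH 8.0, 30 °C. Inhibitors and substrate dissolved in DMSO, which made up 10% of the final medium. Enzyme titrated to give 0.12 OD unit/min per 10 mm path.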

[12] = target: T1, Neutrophil elastase (Homo sapiens); details: 1 uM; remark: listed apart in the source
[13] = target: T1, Neutrophil elastase (Homo sapiens); details: 2 uM; remark: listed apart in the source
[14] = target: T2, Neutrophil elastase; assay: Inhibitory activity against human leukocyte elastase at 10e-9 M
How it was run: as §1

[15] = target: T1, Neutrophil elastase (Homo sapiens); assay: Inhibitory activity against [14C]elastin hydrolysis at 4 uM concentration and 2 hr.
How it was run: (§2)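 Elastase digestion of [¹⁴C]elastin, quantitated by radiolabel release (method of Bielefeld et al.). Substrate, inhibitor and elastase were all present for the whole run, and % inhibition was read at 1, 2 and 3 h.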

[16] = target: T1, Neutrophil elastase (Homo sapiens); assay: Inhibitory activity against [14C]-Elastin hydrolysis at 3 uM concentration and 3h.
How it was run: as §2

[17] = target: T1, Neutrophil elastase (Homo sapiens); assay: Inhibitory activity against [14C]elastin hydrolysis at 3 uM concentration and 1h.
How it was run: as §2

[18] = target: T1, Neutrophil elastase (Homo sapiens); assay: Inhibitory activity against [14C]elastin hydrolysis at 4 uM concentration and 3h.
How it was run: as §2

[19] = target: T1, Neutrophil elastase (Homo sapiens); assay: Inhibitory activity against [14C]elastin hydrolysis at 2 uM concentration and 1h.
How it was run: as §2

[20] = target: T1, Neutrophil elastase (Homo sapiens); assay: Inhibitory activity against [14C]-Elastin hydrolysis at 2 uM concentration and 3h.
How it was run: as §2

[21] = target: T1, Neutrophil elastase (Homo sapiens); assay: Inhibitory activity against [14C]elastin hydrolysis at 3 uM concentration and 2 hr.
How it was run: as §2

[22] = target: T1, Neutrophil elastase (Homo sapiens); assay: Inhibitory activity against [14C]elastin hydrolysis at 4 uM concentration and 1h.
How it was run: as §2

[23] = target: T1, Neutrophil elastase (Homo sapiens); assay: Inhibitory activity against [14C]-Elastin hydrolysis at 2 uM concentration and 2 hr.
How it was run: as §2

[24] = target: T1, Neutrophil elastase (Homo sapiens); assay: Inhibitory activity against [14C]-Elastin hydrolysis at 0.5 uM concentration and 2 hr.
How it was run: as §2

[25] = target: T1, Neutrophil elastase (Homo sapiens); assay: Inhibitory activity against [14C]elastin hydrolysis at 0.5 uM concentration and 1h.
How it was run: as §2

[26] = target: T1, Neutrophil elastase (Homo sapiens); assay: Inhibitory activity against [14C]elastin hydrolysis at 1 uM concentration and 2 hr.
How it was run: as §2

[27] = target: T1, Neutrophil elastase (Homo sapiens); assay: Inhibitory activity against [14C]elastin hydrolysis at 0.5 uM concentration and 3h.
How it was run: as §2

[28] = target: T1, Neutrophil elastase (Homo sapiens); assay: Inhibitory activity against [14C]elastin hydrolysis at 1 uM concentration and 1h.
How it was run: as §2

[29] = target: T1, Neutrophil elastase (Homo sapiens); assay: Inhibitory activity against [14C]elastin hydrolysis at 1 uM concentration and 3h.
How it was run: as §2

[30] = target: T1, Neutrophil elastase (Homo sapiens); assay: (§3) Inhibitory activity against human leukocyte elastase at 10e-4 M
How it was run: as §1

[31] = target: T2, Neutrophil elastase; assay: Inhibitory activity against human leukocyte elastase at 10e-8 M
[32] = Inhibitory activity against Hog pancreatic elastase; IA = Inactive at 1e-5M; design: species or system Sus scrofa
[33] = Inhibitory activity against pancreatic elastase; IA = Inactive at 1e-5M
[34] = Inhibitory activity against Hog pancreatic elastase IA = Inactive at 10e-5 M; design: species or system Sus scrofa
[35] = Inhibitory activity against pancreatic elastase; IA = Inactive at 10e-5 M
[36] = Inhibitory activity against Hog pancreatic elastase; IA = Inactive at 10e-5 M; design: species or system Sus scrofa
[37] = Inhibitory activity against Hog pancreatic elastase;IA = Inactive at 10e-5 M; design: species or system Sus scrofa
[38] = target: T2, Neutrophil elastase; assay: Inhibitory activity against human leukocyte elastase; No inhibition at 1x10E-2 M
How it was run: as §1

[39] = target: T2, Neutrophil elastase; assay: as §3
How it was run: as §1

[40] = target: T2, Neutrophil elastase; assay: Inhibitory activity against human leukocyte elastase;IA = Inactive at 10e-4 M
How it was run: as §1

[41] = Inhibitory activity against pancreatic elastase; A = Inactive at 10e-5 M
[42] = Inhibitory activity against Hog pancreatic elastase; A = Inactive at 10e-5 M; design: species or system Sus scrofa
[43] = target: T2, Neutrophil elastase; assay: Binding affinity towards human leukocyte elastase at 10e-7 M

- inhibition [1]: 28%
- inhibition [2]: 67%
- IC50 [3]: Not Active
- inhibition [4]: 77%
- inhibition [5]: 42%
- inhibition [6]: 62%
- IC50 [7]: 120 nM
- IC50 [8]: Not Active
- inhibition [9]: 77%
- inhibition [10]: 34%
- Ki [11]: 71 nM
- inhibition [12]: 15%
- inhibition [13]: 46%
SMILES: CC(C)(C)C(=O)Oc1ccc(C(=O)c2ccc(OC(=O)C(C)(C)C)cc2)cc1

- IC50 [14]: 1900 nM
SMILES: C=C(C)C(=O)Oc1ccc(C(=O)c2ccccc2)cc1

- inhibition [15]: 50%
- inhibition [16]: 32%
- inhibition [17]: 74%
- IC50 [7]: 160 nM
- inhibition [18]: 22%
- inhibition [19]: 61%
- inhibition [20]: 13%
- inhibition [21]: 46%
- inhibition [22]: 77%
- inhibition [23]: 33%
SMILES: CCCCCCCC/C=C/CCCCCCCCCCCC(=O)OCc1cc(=O)c(OC(=O)C(C)(C)C)co1

- inhibition [24]: 19%
- inhibition [25]: 20%
- inhibition [26]: 63%
- inhibition [19]: 81%
- inhibition [27]: 6%
- inhibition [20]: 76%
- inhibition [23]: 81%
- inhibition [28]: 45%
- inhibition [29]: 47%
SMILES: CC(C)(C)C(=O)Oc1ccc(C(=O)c2ccc(OC(=O)C(C)(C)C)cc2OC(=O)C(C)(C)C)cc1

- inhibition [30]: 33%
SMILES: O=c1cc(COC2CCOCC2)occ1OC(=O)[C@]12C[C@H]3C[C@H](C[C@H](C3)C1)C2

- IC50 [31]: 72 nM
SMILES: CCCCCCCCCCCCCCCCCC(=O)OCc1cc(=O)c(OC(=O)C(C)C)co1

- IC50 [32]: Not Active
- IC50 [33]: Not Active
SMILES: CC(C)(C)C(=O)Oc1ccc(C(=O)c2ccccc2)cc1

- inhibition [24]: 38%
- inhibition [25]: 38%
- inhibition [26]: 72%
- IC50 [31]: 27 nM
- inhibition [19]: 81%
- inhibition [27]: 21%
- inhibition [20]: 82%
- IC50 [34]: Not Active
- inhibition [23]: 85%
- inhibition [28]: 62%
- Ki [11]: 68 nM
- IC50 [35]: Not Active
- inhibition [29]: 59%
SMILES: CC(C)(C)C(=O)Oc1ccc(C(=O)c2ccc(OC(=O)C(C)(C)C)cc2OC(=O)C(C)(C)C)c(OC(=O)C(C)(C)C)c1

- IC50 [36]: Not Active
- IC50 [7]: 200 nM
- IC50 [35]: Not Active
SMILES: CC(C)(C)C(=O)Oc1ccc(C(=O)OCc2cc(=O)c(OC(=O)C(C)(C)C)co2)cc1

- inhibition [15]: 53%
- inhibition [16]: 13%
- inhibition [17]: 67%
- IC50 [7]: 100 nM
- inhibition [18]: 21%
- inhibition [19]: 57%
- inhibition [20]: 9%
- IC50 [37]: Not Active
- inhibition [21]: 39%
- inhibition [22]: 79%
- inhibition [23]: 21%
- IC50 [35]: Not Active
SMILES: CCCCCCCCCCCCCCCCCC(=O)OCc1cc(=O)c(OC(=O)C(C)(C)C)co1

- IC50 [36]: Not Active
- IC50 [7]: 130 nM
- IC50 [35]: Not Active
SMILES: CCCCCC/C=C/CCCCCCCC(=O)OCc1cc(=O)c(OC(=O)C(C)(C)C)co1

- inhibition [26]: 15%
- inhibition [16]: 31%
- inhibition [17]: 71%
- IC50 [7]: 100 nM
- inhibition [19]: 58%
- inhibition [20]: 5%
- inhibition [21]: 67%
- inhibition [23]: 44%
- inhibition [28]: 39%
- inhibition [29]: 3%
SMILES: CC(C)(C)C(=O)Oc1cc(C(=O)OCc2cc(=O)c(OC(=O)C(C)(C)C)co2)cc(OC(=O)C(C)(C)C)c1OC(=O)C(C)(C)C

- IC50 [38]: No inhibition
SMILES: CC1C(=O)Oc2ccc(C(=O)c3ccccc3)cc21 (stereo not given)

- IC50 [39]: 100000 nM
SMILES: CCCCCCCCCCCCCCCC(=O)OCc1cc(=O)c(O)co1

- IC50 [40]: Not Active
SMILES: CC(C)(C)C(=O)Oc1coc(CO)cc1=O

- inhibition [26]: 5%
- inhibition [15]: 80%
- IC50 [41]: Not Active
- IC50 [42]: Not Active
- Ki [43]: 70 nM
- IC50 [31]: 27 nM
- inhibition [18]: 54%
- inhibition [19]: 36%
- inhibition [20]: 1%
- inhibition [22]: 93%
- inhibition [23]: 16%
- inhibition [28]: 25%
- inhibition [29]: -1%
SMILES: CC(C)(C)C(=O)Oc1ccc(C(=O)OCc2cc(=O)c(OC(=O)C(C)(C)C)co2)c(OC(=O)C(C)(C)C)c1

- IC50 [38]: No inhibition
SMILES: CC1(C)C(=O)Oc2ccc(C(=O)c3ccccc3)cc21
